One may read the MIC as the smallest concentration in the dilution series that meets the test's criterion for growth inhibition. Higher therefore signals a less susceptible organism. One may read the ED50 as the dose at which the effect has come halfway, by size or by number of responders. Low values mean an effect at a small dose, high ones a need for a large dose.

The record followed here is ChEMBL document CHEMBL1122708, “Preparation and antibacterial activities of new 1,2,3-diazaborine derivatives and analogues” (1984).

Converted amounts (≈) assume the structure as drawn.

One assay deals with Klebsiella aerogenes. Nature of the assay: Minimum inhibitory concentration of compound against Enterobacter aerogenes delta 220. In kind it is functional.
The test system of a further assay is Klebsiella pneumoniae. In words: Minimum inhibitory concentration of compound against Klebsiella pneumoniae delta 217. In kind it is functional.
Assay [1] concerns Escherichia coli. In words: Antibacterial activity againist Escherichia coli 120 infected NMRI mice after peroral administration. The class given is functional. As to conditions: po. An outline of the steps: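 ED50 in NMRI mice infected intraperitoneally with E. coli 120; compound given orally immediately and 5 h after infection.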
For assay [2], the system named is Neisseria gonorrhoeae. Nature of the assay: Minimum inhibitory concentration of compound against Neisseria gonorrhoeae AS 7720. In kind it is functional. Summed up:
(§1)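 Agar dilution on Kellogg agar, 10⁶ colony forming units, incubated 20 h at 36 °C in 5% CO₂; MIC is the lowest concentration giving no visible growth.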

The next assay deals with Proteus mirabilis. In words: Minimum inhibitory concentration against Proteus mirabilis delta 89. In kind it is functional.
In another assay the test system is Salmonella typhimurium. In words: Minimum inhibitory concentration of compound against Salmonella Typhimurium delta 119. As to conditions: Salmonella enterica. In kind it is functional, Salmonella enterica subsp. enterica serovar Typhimurium.
For assay [3], the system named is Neisseria gonorrhoeae. Nature of the assay: Minimum inhibitory concentration of compound against Neisseria gonorrhoeae W2. The class given is functional. Summed up:
as §1

Assay [4] relates to Escherichia coli. In words: Minimum inhibitory concentration of compound against Escherichia coli delta 120. In kind it is functional.

`CCCS(=O)(=O)N1N=Cc2sccc2B1O`: the MIC in the assay with Klebsiella aerogenes turned out to be 25 µg/mL (≈ 96.8 µM); in the assay on Klebsiella pneumoniae, 1.56 µg/mL (≈ 6.04 µM); against Neisseria gonorrhoeae [2], 8 µg/mL (≈ 31 µM); in the assay on Proteus mirabilis, 25 µg/mL (≈ 96.8 µM); against Salmonella typhimurium, 3.12 µg/mL (≈ 12.1 µM); in the assay on Neisseria gonorrhoeae [3], 8 µg/mL (≈ 31 µM). In the assay on Escherichia coli [4], this compound displayed an MIC of 6.25 µg/mL (≈ 24.2 µM). In the assay with Escherichia coli [1], this compound showed a 50% effective dose (ED50) of 28 mg/kg.
As to `Nc1ccc(S(=O)(=O)N2N=Cc3c(F)cccc3B2O)cc1`, the MIC in the assay with Klebsiella aerogenes is 50 µg/mL (≈ 157 µM); in the assay on Klebsiella pneumoniae, 10 µg/mL (≈ 31.3 µM); with Neisseria gonorrhoeae [2], 8 µg/mL (≈ 25.1 µM); with Proteus mirabilis, 6.25 µg/mL (≈ 19.6 µM); in the assay on Salmonella typhimurium, 10 µg/mL (≈ 31.3 µM); with Neisseria gonorrhoeae [3], 8 µg/mL (≈ 25.1 µM). For the same compound, the MIC against Escherichia coli [4] was 25 µg/mL (≈ 78.3 µM). For the same compound, the ED50 with Escherichia coli [1] worked out at 65 mg/kg.
For the compound `Nc1ccc(S(=O)(=O)N2N=Cc3cc(Br)ccc3B2O)cc1`, the MIC against Klebsiella aerogenes stood at 25 µg/mL (≈ 65.8 µM); against Klebsiella pneumoniae, 1.56 µg/mL (≈ 4.1 µM); with Neisseria gonorrhoeae [2], 1 µg/mL (≈ 2.63 µM); against Proteus mirabilis, 0.78 µg/mL (≈ 2.05 µM); with Salmonella typhimurium it was 3.12 µg/mL (≈ 8.21 µM); in the assay on Neisseria gonorrhoeae [3], 2 µg/mL (≈ 5.26 µM). Also, in the assay on Escherichia coli [4], 10 µg/mL (≈ 26.3 µM) was the least that counted as inhibitory (MIC). For the same compound, the ED50 in the assay with Escherichia coli [1] is 16 mg/kg.
On to `Cc1ccc2c(c1)C=NN(S(=O)(=O)c1ccc(N)cc1Cl)B2O`, for which the minimum inhibitory concentration (MIC) in the assay with Klebsiella aerogenes is 10 µg/mL (≈ 28.6 µM); against Klebsiella pneumoniae, 0.78 µg/mL (≈ 2.23 µM); in the assay with Neisseria gonorrhoeae [2] it was 1 µg/mL (≈ 2.86 µM); with Proteus mirabilis, 0.39 µg/mL (≈ 1.12 µM); in the assay with Salmonella typhimurium, 3.12 µg/mL (≈ 8.92 µM); with Neisseria gonorrhoeae [3], 1 µg/mL (≈ 2.86 µM). The MIC with Escherichia coli [4] worked out at 10 µg/mL (≈ 28.6 µM). The compound also showed a median effective dose (ED50) in the assay on Escherichia coli [1] of 14 mg/kg.
In the case of `CCc1cc2c(s1)C=NN(S(=O)(=O)c1ccccc1Cl)B2O`, the MIC stood at 12.5 µg/mL (≈ 35.2 µM) against Klebsiella aerogenes; 0.31 µg/mL (≈ 0.874 µM) against Klebsiella pneumoniae; 0.5 µg/mL (≈ 1.41 µM) with Neisseria gonorrhoeae [2]; 0.39 µg/mL (≈ 1.1 µM) in the assay on Proteus mirabilis; 0.78 µg/mL (≈ 2.2 µM) with Salmonella typhimurium; 1 µg/mL (≈ 2.82 µM) in the assay with Neisseria gonorrhoeae [3]. Also, inhibition of growth with Escherichia coli [4] (MIC) required 3.12 µg/mL (≈ 8.8 µM). The compound also displayed a 50% effective dose (ED50) in the assay on Escherichia coli [1] of 49 mg/kg.
On to `CCc1cc2c(s1)B(O)N(S(=O)(=O)c1ccccc1Cl)N=C2`, for which the MIC against Klebsiella aerogenes was 25 µg/mL (≈ 70.5 µM); in the assay with Klebsiella pneumoniae, 1.25 µg/mL (≈ 3.52 µM); in the assay on Neisseria gonorrhoeae [2] it was 0.5 µg/mL (≈ 1.41 µM); against Proteus mirabilis, 1.56 µg/mL (≈ 4.4 µM); in the assay on Salmonella typhimurium, 2.5 µg/mL (≈ 7.05 µM); in the assay with Neisseria gonorrhoeae [3] it was 1 µg/mL (≈ 2.82 µM). The compound further showed an MIC in the assay with Escherichia coli [4] of 10 µg/mL (≈ 28.2 µM). Besides, the 50% effect level with Escherichia coli [1] (ED50) was put at a dose of 24 mg/kg.
For the compound `O=S(=O)(c1ccccc1Cl)N1N=Cc2cc(Br)sc2B1O`, the MIC against Klebsiella aerogenes is above 50 µg/mL; in the assay with Klebsiella pneumoniae, above 50 µg/mL; in the assay on Neisseria gonorrhoeae [2], above 8 µg/mL; with Proteus mirabilis, above 50 µg/mL; against Salmonella typhimurium it was above 50 µg/mL; with Neisseria gonorrhoeae [3] it was above 8 µg/mL. This compound also yielded an MIC against Escherichia coli [4] above 50 µg/mL. For the same compound, in the assay on Escherichia coli [1], the ED50 is above 300 mg/kg.
Regarding `Cc1ccc(S(=O)(=O)N2N=Cc3sc(C)cc3B2O)c(Cl)c1`, the minimal inhibitory concentration (MIC) with Klebsiella aerogenes was 50 µg/mL (≈ 141 µM); against Klebsiella pneumoniae it was 1.56 µg/mL (≈ 4.4 µM); against Neisseria gonorrhoeae [2], 0.5 µg/mL (≈ 1.41 µM); in the assay on Proteus mirabilis, 1.56 µg/mL (≈ 4.4 µM); in the assay with Salmonella typhimurium, 12.5 µg/mL (≈ 35.2 µM); in the assay on Neisseria gonorrhoeae [3], 1 µg/mL (≈ 2.82 µM). In addition, it took 50 µg/mL (≈ 141 µM) to inhibit growth with Escherichia coli [4] (MIC). Moreover, in the assay on Escherichia coli [1], the ED50 is 32 mg/kg.
On to `CC(=O)Nc1ccc(S(=O)(=O)N2N=Cc3cc(Br)ccc3B2O)c(Cl)c1`, for which the minimal inhibitory concentration (MIC) against Klebsiella aerogenes came to 50 µg/mL (≈ 110 µM); against Klebsiella pneumoniae, 3.12 µg/mL (≈ 6.83 µM); in the assay on Neisseria gonorrhoeae [2] it was 1 µg/mL (≈ 2.19 µM); against Proteus mirabilis, 1.56 µg/mL (≈ 3.42 µM); against Salmonella typhimurium, 12.5 µg/mL (≈ 27.4 µM); with Neisseria gonorrhoeae [3], 2 µg/mL (≈ 4.38 µM). In the assay on Escherichia coli [4], this compound gave a minimal inhibitory concentration (MIC) of 50 µg/mL (≈ 110 µM). The same compound registered a median effective dose (ED50) with Escherichia coli [1] of 83 mg/kg.
For the compound `CN(C)S(=O)(=O)N1N=Cc2ccccc2B1O`, the MIC with Klebsiella aerogenes is above 50 µg/mL; in the assay with Klebsiella pneumoniae, 12.5 µg/mL (≈ 49.4 µM); against Neisseria gonorrhoeae [2], above 8 µg/mL; with Proteus mirabilis it was 50 µg/mL (≈ 198 µM); against Salmonella typhimurium it was 50 µg/mL (≈ 198 µM); in the assay on Neisseria gonorrhoeae [3], above 8 µg/mL. In addition, in the assay with Escherichia coli [4], the MIC is above 50 µg/mL. Moreover, the 50% effect level in the assay on Escherichia coli [1] (ED50) was put at a dose of 57 mg/kg.
In the case of `Cc1ccc2c(c1)C=NN(S(=O)(=O)c1ccc(N)cc1)B2O`, the MIC against Klebsiella aerogenes is 25 µg/mL (≈ 79.3 µM); against Klebsiella pneumoniae, 1.56 µg/mL (≈ 4.95 µM); against Neisseria gonorrhoeae [2] it was 2 µg/mL (≈ 6.35 µM); against Proteus mirabilis it was 0.39 µg/mL (≈ 1.24 µM); in the assay on Salmonella typhimurium, 3.12 µg/mL (≈ 9.9 µM); in the assay with Neisseria gonorrhoeae [3] it was 8 µg/mL (≈ 25.4 µM). In addition, the minimum inhibitory concentration (MIC) with Escherichia coli [4] turned out to be 6.25 µg/mL (≈ 19.8 µM). In the assay with Escherichia coli [1], this compound displayed a 50% effective dose (ED50) of 5 mg/kg.
As for `Cc1ccccc1S(=O)(=O)N1N=Cc2sc(Br)cc2B1O`, the MIC was 50 µg/mL (≈ 130 µM) against Klebsiella aerogenes; 3.12 µg/mL (≈ 8.1 µM) with Klebsiella pneumoniae; 0.5 µg/mL (≈ 1.3 µM) with Neisseria gonorrhoeae [2]; 1.56 µg/mL (≈ 4.05 µM) against Proteus mirabilis; 6.25 µg/mL (≈ 16.2 µM) with Salmonella typhimurium; 0.5 µg/mL (≈ 1.3 µM) against Neisseria gonorrhoeae [3]. In the assay with Escherichia coli [4], this compound had an MIC of 25 µg/mL (≈ 64.9 µM). In the assay on Escherichia coli [1], it took a dose of 57 mg/kg to reach the 50% effect level (ED50).
`CCCS(=O)(=O)N1N=Cc2cc(C)ccc2B1O`: the MIC came out at 10 µg/mL (≈ 37.6 µM) in the assay on Klebsiella aerogenes; 1.25 µg/mL (≈ 4.7 µM) in the assay with Klebsiella pneumoniae; 2 µg/mL (≈ 7.52 µM) against Neisseria gonorrhoeae [2]; 1.56 µg/mL (≈ 5.86 µM) against Proteus mirabilis; 2.5 µg/mL (≈ 9.39 µM) with Salmonella typhimurium; 2 µg/mL (≈ 7.52 µM) in the assay with Neisseria gonorrhoeae [3]. For the same compound, the MIC with Escherichia coli [4] is 6.25 µg/mL (≈ 23.5 µM). The same compound gave an ED50 with Escherichia coli [1] of 73 mg/kg.
Take `Cc1ccc(S(=O)(=O)N2N=Cc3cc(Cl)ccc3B2O)cc1`: the MIC in the assay with Klebsiella aerogenes was above 50 µg/mL; against Klebsiella pneumoniae, 6.25 µg/mL (≈ 18.7 µM); in the assay with Neisseria gonorrhoeae [2], 1 µg/mL (≈ 2.99 µM); against Proteus mirabilis, 3.12 µg/mL (≈ 9.32 µM); against Salmonella typhimurium, 3.12 µg/mL (≈ 9.32 µM); in the assay on Neisseria gonorrhoeae [3] it was 2 µg/mL (≈ 5.98 µM). This compound yielded a minimal inhibitory concentration (MIC) in the assay with Escherichia coli [4] of 25 µg/mL (≈ 74.7 µM). Further, the ED50 with Escherichia coli [1] is around 20 mg/kg.
